# Assay outcomes as filed in PubChem.
# PLC-beta3 inh – human PLC-beta3 inhibitors, primary screen, biochemical, fluorescence | 1-phosphatidylinositol 4,5-bisphosphate phosphodiesterase beta-3 (Homo sapiens), Q01970 | inhibition, % at 12.2 µM | Purified PLC-beta3, fluorogenic substrate | 370,000 tested, 0.18% active | AID 720704, 2013; in the data active = inhibition above about 11%;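 also: 0% = median of compound wells on plate and 100% = full blocker control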
# PLCg1 inh – PLC-gamma1 enzyme inhibitors, primary screen, biochemical, fluorescence, purified enzyme; 1-phosphatidylinositol 4,5-bisphosphate phosphodiesterase gamma-1 (Homo sapiens), P19174; fluorogenic substrate; inhibition, % at 12.2 µM; 370,000 tested, 0.84% active; AID 720700, 2013; in the data active = inhibition above about 9.5%
# proCasp7 act – procaspase-7 activators, primary screen, counter-screen for procaspase-3 activator project, biochemical, absorbance, HTS, human; Caspase-7 (Homo sapiens), P55210; 330,000 tested, 0.093% active; recombinant procaspase-7, Ac-DEVD-pNA absorbance 405 nm; D23A/D198A/D206A triple mutant, cannot self-cleave; scale: DMSO 0, 5 µM enzyme 100; activation, % at 8.5 µM;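 active = percent activation above the screen-wide mean plus 3 SD, cut at about 25% in these data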
#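 Assay system – Uncleavable procaspase-7 mutant enzyme · Quantity – 2 µM procaspase-7 mutant as dispensed · Times – 1 h preincubation, 2 h reaction · Dosing – single nominal 8.5 µM compound dose, 0.8% DMSO final · Buffer or medium – Zinc-free 50 mM HEPES buffer, pH 7.4, with NaCl and Triton X-100 · Detection – Epi-absorbance of released pNA at 405 nm, two timepoints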
# proCasp3 act – activators of human procaspase-3 D3A mutant, primary screen, biochemical, absorbance, PC-3 D3A mutant, single concentration; Caspase-3 (Homo sapiens), P42574; recombinant procaspase-3 D3A, Ac-DEVD-pNA absorbance 405 nm; activation, % at 8.5 µM; 330,000 tested, 0.11% active;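 active = activation above the mean of all tested compounds plus 3 SD, cut at about 21% in these data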;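 also: 0% = DMSO alone and 100% = DMSO wells spiked with extra 5 µM PC-3 D3A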
#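 Test system: Procaspase-3 D3A mutant; medium: Zinc-free HEPES/NaCl buffer with 0.01% Triton X-100 at pH 7.4; reagent: DEVD-pNA substrate; doses: one concentration, 8.5 µM nominal, 0.8% DMSO; times: 1 h preincubation plus 2 h reaction at 25 °C; signal: Epi-absorbance at 405 nm of released p-nitroaniline, 0 and 120 min; replicates: singlicate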
# sPLA2-III inh – human group III sPLA2 inhibitors, primary screen, biochemical, QFRET, BODIPY PC-A2 liposome substrate; 370,000 tested, 0.56% active; inhibition, % at 12.2 µM; QFRET BODIPY PC-A2 liposome hydrolysis, fluorescence;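 active = inhibition above mean plus 3 SD of compounds lying within the high and low control bounds, cut at about 19% in these data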;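 also: 0% = median of test compound wells and 100% = no enzyme DMSO wells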
# Target sequence (Q9NZ20 whole entry, looked up): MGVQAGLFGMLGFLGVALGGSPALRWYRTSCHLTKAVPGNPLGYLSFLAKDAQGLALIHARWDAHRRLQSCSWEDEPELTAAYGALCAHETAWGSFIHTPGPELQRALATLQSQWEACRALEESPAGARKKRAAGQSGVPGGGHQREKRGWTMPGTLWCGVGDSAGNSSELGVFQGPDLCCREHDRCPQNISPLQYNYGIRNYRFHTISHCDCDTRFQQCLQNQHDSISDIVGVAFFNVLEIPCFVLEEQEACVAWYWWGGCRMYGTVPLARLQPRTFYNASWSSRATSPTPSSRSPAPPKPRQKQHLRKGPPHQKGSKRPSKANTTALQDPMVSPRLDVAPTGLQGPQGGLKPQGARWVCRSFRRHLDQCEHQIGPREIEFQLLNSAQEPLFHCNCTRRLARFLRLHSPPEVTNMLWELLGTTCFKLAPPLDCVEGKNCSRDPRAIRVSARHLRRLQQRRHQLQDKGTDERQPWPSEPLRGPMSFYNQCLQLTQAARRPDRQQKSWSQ
# hGIII sPLA2 conf – human group III sPLA2 inhibitors, confirmation, biochemical, QFRET, triplicate. shares compounds with sPLA2-III inh. recombinant hGIII-sPLA2, BODIPY PC-A2 QFRET fluorescence. inhibition, % at 12.2 µM. 2,000 tested, 34% active. AID 743280, 2014;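 active = mean inhibition across triplicates above the hit cutoff set in the earlier primary screen, cut at about 19% in these data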;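 also: 0% = enzyme with DMSO and 100% = DMSO wells lacking enzyme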
# BODIPY interf – 535nm fluorescence optical interference, confirmation, artefact control for HGIII-sPLA2 inhibitor project, biochemical, QFRET | shares compounds with sPLA2-III inh | BODIPY FL product fluorescence interference | inhibition, % at 12.2 µM | 2,000 tested, 8.5% active | AID 743282, 2014;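 active = average inhibition above the solvent-only control mean plus 3 SD, cut at about 6% in these data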;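 also: 0% = DMSO with substrate plus product and 100% = DMSO with substrate alone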
# BODIPY interf DR – 535nm fluorescence optical interference, dose response, artefact control for HGIII-sPLA2 inhibitor project, biochemical, QFRET | shares compounds with sPLA2-III inh | BODIPY FL product fluorescence interference, cell-free | IC50, µM | 240 tested, under 10 active | AID 743455, 2014;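 active = IC50 at or below 10 µM; inactive = IC50 above 10 µM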
# The depositor's hits bear a star; i = inactive; . = not tested or not shown. Most compounds without a hit are left out; they make up all but 1.6% or so of the library.
SMILES,PLC-beta3 inh,PLCg1 inh,proCasp7 act,proCasp3 act,sPLA2-III inh,hGIII sPLA2 conf,BODIPY interf,others
COc1cc(C2C(C#N)=C(N)OC3=C2C(=O)CC(C)(C)C3)cc2c1OCO2 (stereo unspecified),-13,-5,7,-9,-5,.,.,
O=C(NNC(=S)NC(=O)c1ccccc1[N+](=O)[O-])c1ccccc1[N+](=O)[O-],5,4,-12,1,23*,24*,0,
CC12C(=O)N(NC(=O)c3ccncc3)C(=O)C1C1C=CC2C1 (stereo unspecified),3,4,9,5,21*,-5,-5,
NC1=C(Cl)C(=O)c2ccccc2C1=O,8,5,.,.,3,.,.,
Cc1c(NC(=O)c2cccc(NC(=O)Cc3ccccc3F)c2)c(=O)n(-c2ccccc2)n1C,0,0,12,3,0,.,.,
CCn1c(S(=O)(=O)O)nc2ccccc21,-12,2,7,4,20*,0,-3,
COc1ccc(N2CC(C(=O)Nc3cc(C)on3)CC2=O)cc1 (stereo unspecified),0,1,7,-2,-1,.,.,
Cc1ccccc1CSCC(=O)NNC(=S)NCC1CCCO1 (stereo unspecified),-2,4,.,.,24*,19,4,
Cc1cccc(C(=O)NNC(=S)NC(=O)c2cccs2)c1,-8,3,-9,-7,28*,27*,4,
Cc1ccc(C)c(N2CCN(S(=O)(=O)c3c(C)noc3/C=C/N(C)C)CC2)c1,-3,-2,-12,-1,23*,29*,-8,BODIPY interf DR=>122
O=C(NNC(=O)c1ccc2ccccc2c1O)Nc1ccc(F)cc1,-88,-51,-6,4,28*,30*,1,BODIPY interf DR=>122
O=C(NCCS(=O)(=O)NCc1ccccc1)c1ccccc1,-4,2,17,4,19*,-1,-5,
COC(=O)[C@]1(CNS(=O)(=O)C2CC2)CC(=O)N(C)[C@@H]1c1ccccc1,2,1,.,.,-3,.,.,
CC(=O)NC1CCCCN(Cc2cccc(F)c2)C1=O (stereo unspecified),1,1,.,.,-1,.,.,
O=C(/C=C/c1cccs1)c1ccc([N+](=O)[O-])cc1,-4,8,-1,0,21*,4,-2,
O=C(NNc1nc(-c2ccc(F)cc2)cs1)c1ccccc1,-160,-10,-16,-17,29*,40*,8.1*,
CC(=O)c1cc(F)ccc1OCC(=O)N1CCCc2ccccc21,-6,-3,4,0,-4,.,.,
O=C1CN(C(=O)c2ccccc2Cl)c2ccccc2N1,-3,-3,3,4,21*,-3,-2,
Cc1c(O)c2c(=O)n(-c3ccccc3)c(-c3ccccc3)cc2oc1=O,-8,-8,10,4,20*,7,-5,
COc1ccc(S(=O)(=O)N2CCN(C3CCCCCCC3)CC2)cc1,2,1,4,-2,4,.,.,
Cc1ccc2c(c1)C(=O)C(=O)N2Cc1ccc(F)cc1,-6,-2,4,7,12,.,.,
CS(=O)(=O)N1CCCC(C(=O)NCc2ccco2)C1 (stereo unspecified),2,9,9,0,20*,-1,-4,
CCOc1ccc2c(c1)-c1c(ssc1=S)C(C)(C)N2C(=O)c1ccco1,4,6,-22,-8,21*,36*,1,BODIPY interf DR=>122
CS/C(N)=N/N=C/c1cc(Br)cc(Br)c1O,i,i,6,10,38*,34*,6.8*,
COC(=O)C1CCN(C(=O)COC(=O)c2cc(-c3ccccc3)nc3ccc(OC)cc23)CC1,.,.,17,10,.,.,.,
SMILES,PLC-beta3 inh,PLCg1 inh,proCasp7 act,proCasp3 act,sPLA2-III inh,hGIII sPLA2 conf,BODIPY interf,others
C/C(=N/NC(=O)CN(c1ccccc1)S(=O)(=O)c1ccccc1)c1ccccc1O,-7,-7,-20,-15,24*,15,-6,
Cc1ccc(S(=O)(=O)N(C)CC(=O)NCCCn2nc(C)cc2C)cc1,-2,0,-9,3,-5,.,.,
COCCNC(=O)C1(C(F)(F)F)CC(CCCO)CCCO1 (stereo unspecified),3,-1,-5,6,-1,.,.,
CC(NC(=O)Cc1ccccc1[N+](=O)[O-])c1ccccc1 (stereo unspecified),5,5,-1,3,23*,-4,-4,
COc1ccc(NC(=S)Nc2cc(C)[nH]n2)cc1Cl,-6,0,-35,-12,19,.,.,
Cc1nnc(N/N=C/c2c(Cl)cccc2Cl)n1N,5,5,-7,1,1,.,.,
Cc1sc(N)nc1C12CC3CC(CC(C3)C1)C2,-9,1,-27,-4,11,.,.,
COc1ccc(C)cc1NCc1ccc([N+](=O)[O-])cc1,-5,2,5,5,19*,15,-2,
COc1cccc(-c2oc3c(c2C(=O)OCCN(C)C)C(O)CCC3)c1 (stereo unspecified),-20,-18,.,.,2,.,.,
CN1CCc2ccccc2C1C1CCNCC1 (stereo unspecified),0,0,-1,6,6,.,.,
Cc1cc(C(=O)O[C@@H]2CCC[C@@]3(C(=O)N(Cc4ccccc4)c4ccccc43)[C@H]2NC(=O)CCc2ccccc2)no1,5,3,.,.,5,.,.,
COc1cccc(CSc2nnc(-c3ccncc3)n2N)c1,-1,3,5,8,-1,.,.,
C=CCN=C1NC(c2ccc(F)cc2)C(C(=O)OC)=C(C)N1C (stereo unspecified),0,-2,.,.,23*,6,-10,
C#CC[N+](C)(C)CCCCCCCCCCCC,2,8,-1,4,23*,-6,-33,
